Measured values reported in ChEMBL document CHEMBL4808182, “Discovery of the Soluble Guanylate Cyclase Activator Runcaciguat (BAY 1101042)” (J Med Chem, 2021).
Blank lines part the entries; values can stand above or below the compound they belong to.

Tests used:
[1] = target: T1, Guanylate cyclase soluble subunit alpha-1 (Rattus norvegicus) (UniProt P19686); assay: Activation of recombinant rat sGC alpha1 subunit expressed in CHO cells assessed as induction of [32P-cGMP] formation by measuring efficacy using alpha-[32P-GTP] as substrate measured after 6 mins by luminescence assay relative to control; type: cell-based
T1 sequence (whole entry): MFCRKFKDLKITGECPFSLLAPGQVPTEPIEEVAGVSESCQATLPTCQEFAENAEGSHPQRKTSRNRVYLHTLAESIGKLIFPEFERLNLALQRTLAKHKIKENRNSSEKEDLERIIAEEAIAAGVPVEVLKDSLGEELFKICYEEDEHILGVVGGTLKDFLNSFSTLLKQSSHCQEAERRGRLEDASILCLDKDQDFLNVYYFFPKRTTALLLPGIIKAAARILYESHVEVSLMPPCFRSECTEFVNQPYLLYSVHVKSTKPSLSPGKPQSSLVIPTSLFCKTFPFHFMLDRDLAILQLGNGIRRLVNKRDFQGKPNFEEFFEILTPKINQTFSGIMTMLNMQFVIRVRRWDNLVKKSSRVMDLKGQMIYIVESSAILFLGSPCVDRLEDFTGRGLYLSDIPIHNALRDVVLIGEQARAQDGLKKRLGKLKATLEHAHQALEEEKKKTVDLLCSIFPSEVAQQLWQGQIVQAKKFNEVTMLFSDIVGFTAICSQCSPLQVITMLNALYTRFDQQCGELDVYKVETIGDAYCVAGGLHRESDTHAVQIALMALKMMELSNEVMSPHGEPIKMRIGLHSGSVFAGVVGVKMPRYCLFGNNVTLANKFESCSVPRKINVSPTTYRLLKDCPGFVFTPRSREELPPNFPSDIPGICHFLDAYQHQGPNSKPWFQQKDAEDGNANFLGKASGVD

[2] = target: T1, Guanylate cyclase soluble subunit alpha-1 (Rattus norvegicus); assay: Activation of recombinant rat sGC alpha1 subunit expressed in CHO cells assessed as induction of [32P-cGMP] formation using alpha-[32P-GTP] as substrate measured after 6 mins by luminescence assay; type: cell-based; settings: filed as activator
[3] = Plasma clearance in iv dosed Beagle dog measured up to 24 hrs by LC-MS analysis; type: ADME, organism-based, Canis lupus familiaris
[4] = Clearance in Wistar rat at 0.3 mg/kg, iv measured up to 24 hrs by LC-MS analysis; type: ADME, organism-based; settings: in vivo
Outline: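 Rats dosed iv at 0.3 mg/kg; blood clearance determined.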

[5] = Plasma clearance in iv dosed cynomolgus monkey measured up to 24 hrs by LC-MS analysis; type: ADME, organism-based, Macaca fascicularis
[6] = Activation of recombinant rat sGC expressed in CHO cells by luminescence assay; type: cell-based
Outline: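 Stable CHO reporter cell line overexpressing rat sGC; cGMP formation read as luminescence. EC50 from concentration–response. MEC taken as lowest concentration giving at least threefold increase in basal luminescence.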

[7] = Induction of CYP3A4 in human hepatocytes using phenacetin as substrate incubated for 60 mins by LC-MS/MS analysis; settings: 1 h
[8] = Half life in iv dosed Wistar rat measured up to 24 hrs by LC-MS analysis; type: ADME, organism-based; settings: in vivo
[9] = Oral bioavailability in Beagle dog measured up to 24 hrs by LC-MS analysis; type: ADME, organism-based, Canis lupus familiaris; settings: in vivo
[10] = Volume of distribution at steady state in iv dosed Wistar rat measured up to 24 hrs by LC-MS analysis; type: ADME, organism-based; settings: in vivo, read-out: Vdss
Outline: (§1)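 Three animals per species and strain received an intravenous dose. Steady-state volume of distribution (L/kg) was derived from the blood concentration–time profile, alongside blood clearance and terminal half-life.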

[11] = Half life in iv dosed Beagle dog measured up to 24 hrs by LC-MS analysis; type: ADME, organism-based, Canis lupus familiaris; settings: in vivo
[12] = Volume of distribution at steady state in iv dosed Beagle dog measured up to 24 hrs by LC-MS analysis; type: ADME, organism-based, Canis lupus familiaris; settings: in vivo, read-out: Vdss; outline: as §1
[13] = Oral bioavailability in Wistar rat measured up to 24 hrs by LC-MS analysis; type: ADME, organism-based; settings: in vivo

SMILES: O=C(Nc1cccc(CC2(C(=O)O)CC2)c1)[C@H](c1ccc(CN2N=C(c3ccccc3)OCC2=O)cc1)C1CCCC1
- clearance [3]: 13.7 mL/min/kg
- clearance [4]: 55 mL/min/kg
- MEC [2]: 1 nM
- clearance [5]: 30 mL/min/kg

SMILES: C[C@H]([C@H](C(=O)Nc1cccc(CCC(=O)O)c1)c1ccc(CN2N=C(c3ccccc3)OCC2=O)cc1)C(F)(F)F
- clearance [3]: 23.3 mL/min/kg
- clearance [4]: 27 mL/min/kg
- MEC [2]: 3 nM
- clearance [5]: 16.7 mL/min/kg

SMILES: Cc1c(CCC(=O)O)cccc1NC(=O)[C@H](c1ccc(Cn2nc(-c3ccccc3)ccc2=O)cc1)C1CCCC1
- MEC [2]: 1 nM

SMILES: CC(C)C(CC(=O)O)c1ccc(Cl)c(NC(=O)[C@H](c2ccc(Cl)cc2)[C@@H](C)C(F)(F)F)c1 (stereo in doubt; 44b) [listing 1 of 2 here]
- Efficacy ([1]; filed as activator): 47%
- MEC [2]: 3 nM

SMILES: C[C@H]([C@H](C(=O)Nc1cccc(CC2(C(=O)O)CC2)c1Cl)c1ccc(Cl)cc1)C(F)(F)F
- Efficacy [1]: 19%
- MEC [2]: 100 nM

SMILES: O=C(O)[C@H]1Cc2cccc(NC(=O)[C@H](c3ccc(CN4N=C(c5ccccc5)OCC4=O)cc3)C3CCCC3)c2C1
- MEC [2]: 30 nM

SMILES: Cc1c(CCC(=O)O)cccc1NC(=O)[C@H](c1ccc(Cn2nc(C(F)(F)F)ccc2=O)cc1)C1CCCC1
- MEC [2]: 3 nM

SMILES: CC(C)C(CC(=O)O)c1ccc(Cl)c(NC(=O)[C@H](c2ccc(Cl)cc2)[C@@H](C)C(F)(F)F)c1 (stereo in doubt; 44a) [listing 1 of 2 here]
- Efficacy ([1]; filed as activator): 58%
- MEC [2]: 6.5 nM

SMILES: Cc1c(CCC(=O)O)cccc1NC(=O)[C@H](c1ccc(Cl)cc1)C1CCCC1
- EC50 ([6]; CHO): 0.044 µM
- Efficacy [1]: 19%
- clearance [4]: 12.8 mL/min/kg
- MEC [2]: 200 nM

SMILES: CC[C@@H](C)[C@H](C(=O)Nc1cccc(CCC(=O)O)c1C)c1ccc(CN2N=C(c3ccccc3)OCC2=O)cc1
- MEC [2]: 1 nM

SMILES: CC(C)C(CC(=O)O)c1ccc(Cl)c(NC(=O)[C@H](c2ccc(Cl)cc2)[C@@H](C)C(F)(F)F)c1 (stereo in doubt; 44a) [listing 2 of 2 here]
- EC50 ([6]; cho): 0.028 µM
- Activity [7]: 10 nM

SMILES: CCN(C)C(C(=O)Nc1cccc(CCC(=O)O)c1C)c1ccc(CN2N=C(c3ccccc3)OCC2=O)cc1 (stereo not given)
- MEC [2]: 300 nM

SMILES: Cc1ccc(=O)n(Cc2ccc(C(C(=O)Nc3cccc(CCC(=O)O)c3C)C3CCCC3)cc2)n1 (racemic)
- MEC [2]: 30 nM

SMILES: O=C(N[C@@H](CO)c1ccccc1)C(c1ccc(Cn2nc(-c3ccccc3)c3ccccc3c2=O)cc1)C1CCCC1 (stereo not given in full)
- MEC [2]: 100 nM

SMILES: CC(C)C(CC(=O)O)c1ccc(Cl)c(NC(=O)[C@H](c2ccc(Cl)cc2)[C@@H](C)C(F)(F)F)c1 (stereo in doubt; 44b) [listing 2 of 2 here]
- EC50 ([6]; cho): 0.01 µM
- Activity [7]: < 29 nM

SMILES: O=C(O)c1ccc(CNC(=O)C(c2ccc(CN3N=C(c4ccccc4)OCC3=O)cc2)C2CCCC2)cc1 (racemic)
- MEC [2]: 10 nM

SMILES: Cc1c(CCC(=O)O)cccc1NC(=O)C(c1ccc(CN2CCOC(c3ccccc3)=N2)cc1)C1CCCC1 (racemic)
- MEC [2]: 1000 nM

SMILES: C[C@H]([C@H](C(=O)Nc1cc(CC2(C(=O)O)CC2)ccc1Cl)c1ccc(Cl)cc1)C(F)(F)F
- Efficacy ([1]; filed as activator): 63%
- clearance [3]: 25 mL/min/kg
- clearance [4]: 7.67 mL/min/kg
- half-life [8]: 4.3 h
- bioavailability [9]: 57%
- Vd [10]: 1.5 L/kg
- half-life [11]: 11 h
- Vd [12]: 3 L/kg
- bioavailability [13]: 84%
- MEC [2]: 0.3 nM
- clearance [5]: 4 mL/min/kg

SMILES: C[C@H]([C@H](C(=O)Nc1cc(C2(CC(=O)O)CCC2)ccc1Cl)c1ccc(Cl)cc1)C(F)(F)F
- EC50 ([6]; CHO): 0.005 µM
- Efficacy [1]: 37%
- Activity [7]: 256 nM
- MEC [2]: 1 nM

SMILES: Cc1c(C=C[C@H](c2ccc(CN3N=C(c4ccccc4)OCC3=O)cc2)C2CCCC2)cccc1CCC(=O)O (mixture of isomers)
- MEC [2]: 300 nM

SMILES: CCc1ccc([C@@H](C(=O)Nc2cc(C3(CC(=O)O)CC3)ccc2F)[C@@H](C)C(F)(F)F)cc1
- EC50 ([6]; CHO): 0.111 µM
- Efficacy ([1]; filed as activator): 43%
- Activity [7]: 31 nM
- MEC [2]: 10 nM

SMILES: Cc1c(CCC(=O)O)cccc1NC(=O)C(c1ccc(Cn2ncccc2=O)cc1)C1CCCC1 (racemic)
- MEC [2]: 1000 nM

SMILES: CC(C)(CCCCNC(=O)[C@H](c1ccc(CN2N=C(c3ccccc3)OCC2=O)cc1)C1CCCC1)C(=O)O
- MEC [2]: 100 nM

SMILES: O=C(O)CCCCCNC(=O)[C@H](c1ccc(CN2N=C(c3ccccc3)OCC2=O)cc1)C1CCCC1
- MEC [2]: 100 nM

SMILES: Cc1c(CCC(=O)O)cccc1NC(=O)[C@H](c1ccc(CN2N=C(c3ccccc3)OCC2=O)cc1)C(C)C
- MEC [2]: 30 nM

SMILES: Cc1c(CCC(=O)O)cccc1C(=O)NC(c1ccc(CN2N=C(c3ccccc3)OCC2=O)cc1)C1CCCC1 (stereo not given)
- MEC [2]: 3000 nM

Continued, values first:

- Efficacy ([1]; filed as activator): 44%
- MEC [2]: 3 nM
SMILES: Cc1ccc(CC2(C(=O)O)CC2)cc1NC(=O)[C@H](c1ccc(Cl)cc1)[C@@H](C)C(F)(F)F

- Efficacy [1]: 18%
- MEC [2]: 1000 nM
SMILES: Cc1c(CCC(=O)O)cccc1NC(=O)[C@H](c1ccc(Cl)cc1)[C@@H](C)C(F)(F)F

- Efficacy [1]: 4%
- MEC [2]: 20 nM
SMILES: C[C@H]([C@H](C(=O)Nc1cccc(CC2(C(=O)O)CC2)c1)c1ccc(Cl)cc1)C(F)(F)F

- MEC [2]: 10000 nM
SMILES: CN(C(=O)C(c1ccc(CN2N=C(c3ccccc3)OCC2=O)cc1)C1CCCC1)c1cccc(CCC(=O)O)c1 (stereo not given)

- clearance [3]: 30 mL/min/kg
- clearance [4]: 5.17 mL/min/kg
- MEC [2]: 10 nM
- clearance [5]: 23.3 mL/min/kg
SMILES: O=C(NCCCCC1(C(=O)O)CC1)[C@H](c1ccc(CN2N=C(c3ccccc3)OCC2=O)cc1)C1CCCC1

- Efficacy [1]: 1.2%
- MEC [2]: 300 nM
SMILES: C[C@H]([C@H](C(=O)Nc1ccc(Cl)c(CC2(C(=O)O)CC2)c1)c1ccc(Cl)cc1)C(F)(F)F

- Efficacy [1]: 34%
- MEC [2]: 0.3 nM
SMILES: C[C@H]([C@H](C(=O)Nc1cc(CC2(C(=O)O)CC2)ccc1F)c1ccc(Cl)cc1)C(F)(F)F

- MEC [2]: 7 nM
SMILES: CC[C@H](C)[C@H](C(=O)Nc1cccc(CCC(=O)O)c1C)N1CCC(CN2N=C(c3ccccc3)OCC2=O)CC1

- EC50 ([6]; CHO): 0.07 µM
- Efficacy ([1]; filed as activator): 52%
- Activity [7]: 2245 nM
- MEC [2]: 3 nM
SMILES: C[C@H]([C@H](C(=O)Nc1cc(C2(CC(=O)O)COC2)ccc1Cl)c1ccc(Cl)cc1)C(F)(F)F

- MEC [2]: 300 nM
SMILES: O=C(O)CCc1cccc(NC(=O)[C@@H](c2ccc(CN3N=C(c4ccccc4)OCC3=O)cc2)C2CCCC2)c1

- MEC [2]: 30 nM
SMILES: CC(C)(Cc1cccc(NC(=O)[C@H](c2ccc(CN3N=C(c4ccccc4)OCC3=O)cc2)C2CCCC2)c1)C(=O)O

- MEC [2]: 30 nM
SMILES: CC[C@@H](C)[C@H](C(=O)Nc1cccc(CCC(=O)O)c1C)N1CCC(CN2N=C(c3ccccc3)OCC2=O)CC1

- MEC [2]: 3 nM
SMILES: Cc1c(CCC(=O)O)cccc1NC(=O)[C@H](c1ccc(CN2N=C(c3ccccc3)OCC2=O)cc1)[C@@H](C)C(F)(F)F
